Published values collected from several papers.
Compare with care: the assays were run in different laboratories.
Target: Interleukin-1 receptor-associated kinase 3 (IRAK3, Homo sapiens, UniProt Q9Y616)
One construct used (Q9Y616 1-596): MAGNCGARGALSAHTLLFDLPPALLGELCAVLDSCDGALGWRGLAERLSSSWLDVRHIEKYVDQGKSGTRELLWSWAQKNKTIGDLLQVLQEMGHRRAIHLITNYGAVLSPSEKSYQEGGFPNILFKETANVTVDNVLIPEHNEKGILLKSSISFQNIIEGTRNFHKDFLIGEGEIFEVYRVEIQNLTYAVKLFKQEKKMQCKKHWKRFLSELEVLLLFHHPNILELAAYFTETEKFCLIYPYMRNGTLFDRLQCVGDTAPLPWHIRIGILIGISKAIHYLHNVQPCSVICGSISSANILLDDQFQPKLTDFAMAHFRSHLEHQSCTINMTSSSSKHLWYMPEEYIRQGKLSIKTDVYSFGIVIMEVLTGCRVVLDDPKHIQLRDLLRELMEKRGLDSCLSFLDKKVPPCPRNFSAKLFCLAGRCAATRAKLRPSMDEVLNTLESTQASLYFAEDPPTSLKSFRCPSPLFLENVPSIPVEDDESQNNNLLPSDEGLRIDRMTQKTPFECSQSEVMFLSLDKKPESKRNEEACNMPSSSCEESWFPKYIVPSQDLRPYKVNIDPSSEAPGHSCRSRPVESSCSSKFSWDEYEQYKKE

O=C(NCC1CCOCC1)c1n[nH]cc1NC(=O)c1c(F)cccc1F  remaining binding (binding, competition with immobilised ligand; 1 µM): 92%
O=C(c1ccc(Nc2ncc(Cl)c(-c3cc4ccccc4s3)n2)cc1)N1CCC(N2CCCC2)CC1  remaining binding (binding, competition with immobilised ligand; 1 µM): 6%
Nc1ncc2c(n1)-c1c([nH]c3ccc(C#CC4CC4)cc13)CCCC2  remaining binding (binding, competition with immobilised ligand; 1 µM): 71%
CN(C)c1ncc(F)c(-c2cnn3ncccc23)n1  remaining binding (binding; 1 µM): 100%
O=C(NCCCN1CCOCC1)c1ccc(Nc2ncc(Cl)c(-c3ccc(Cl)s3)n2)cc1  remaining binding (binding, competition with immobilised ligand; 1 µM): 13%
CC1CCCN1c1nccc(-c2cnn3ncccc23)n1 (stereo not drawn)  remaining binding (binding; 1 µM): 72%
CN(c1ccnc(CNc2nc(Nc3ccc4c(c3)CC(=O)N4)ncc2C(F)(F)F)n1)S(C)(=O)=O  remaining binding (cell-free assay, competition with immobilised ligand; 1 µM): 11%
O=C(c1ccc(Nc2nccc(-c3cc4ccccc4s3)n2)cc1)N1CCC(N2CCCC2)CC1  remaining binding (binding, competition with immobilised ligand; 1 µM): 14%
N[C@@H]1CCN(c2nccc(-c3cnn4ncccc34)n2)C1  remaining binding (binding; 1 µM): 100%
C[C@@H](c1ccc(-n2cnc3c(N)ncnc32)cc1)N1CCc2nn(C)c(Cc3ccccc3)c2C1=O  remaining binding (binding, competition with immobilised ligand; 0.1 µM): 79%
FC(F)(F)Oc1cccc(-c2cnc3ccc(-c4ccncc4)nn23)c1  remaining binding (cell-free assay, competition with immobilised ligand; 5 µM): 7.6%
Cn1nc(C(F)(F)F)cc1-c1cnc(N2CCc3cc(S(=O)(=O)Nc4c(F)cc(Cl)cc4F)cc(N4CCCC4=O)c32)nc1  remaining binding (cell-free assay, competition with immobilised ligand; 1 µM): 100%
COc1cnc(Nc2cccc(S(N)(=O)=O)c2)nc1N1CCN(c2ccccc2)C(=O)C1  remaining binding (binding, competition with immobilised ligand; 1 µM): 100%
CCOCCn1cc(C(=O)Nc2ccc(-n3nc(-c4cccnc4)cc3C(F)(F)F)cn2)ccc1=O  remaining binding (cell-free assay, competition with immobilised ligand; 1 µM): 100%
C[C@@H]1CCN(c2nccc(-c3cnn4ncccc34)n2)C1  remaining binding (binding; 1 µM): 52%
O=C1CCc2cc(Nc3cc(OC4CCOCC4)c([N+](=O)[O-])cc3Cl)ccc2N1  remaining binding (cell-free assay, competition with immobilised ligand; 1 µM): 98%
COc1ncc2cc3ccccc3nc2c1C#N  remaining binding (cell-free assay, competition with immobilised ligand; 5 µM): 94%
CCCCN(CCCC)C(=O)CN1C[C@H](c2cc(OC)c3c(c2)OCO3)[C@@H](C(=O)O)[C@@H]1CC(C)(C)CCC  remaining binding (cell-free assay, competition with immobilised ligand; 1 µM): 100%
CN(C)c1nccc(-c2cnn3ncccc23)n1  remaining binding (binding; 1 µM): 100%
Nc1cnc(N2CCc3cc(S(=O)(=O)Nc4c(F)cc(Cl)cc4F)cc(N4CCCC4=O)c32)nc1  remaining binding (cell-free assay, competition with immobilised ligand; 1 µM): 89%
COc1cnc(Nc2cccc(S(N)(=O)=O)c2)nc1N1CCN(c2ccccc2)CC1  remaining binding (binding, competition with immobilised ligand; 1 µM): 100%
